Test results: ChEMBL document CHEMBL2046372, “Design and synthesis of pyrrolo[3,2-d]pyrimidine human epidermal growth factor receptor 2 (HER2)/epidermal growth factor receptor (EGFR) dual inhibitors: exploration of novel back-pocket binders” (J Med Chem, 2012)

Columns and labels:
[1] = biological target: Mitogen-activated protein kinase kinase kinase 5 (Homo sapiens, UniProt Q99683); experiment: Inhibition of N-terminus FLAG-tagged ASK1 expressed in baculovirus expression system using [gamma-33P]-ATP measured after 60 mins by scintillation counting
[2] = biological target: Dual specificity mitogen-activated protein kinase kinase 1 (Homo sapiens, UniProt Q02750); experiment: Inhibition of N-terminus GST -fused MEK1 expressed using baculovirus infection system using [gamma-33P]ATP preincubated with compound for 5 mins measured after 30 mins by scintillation counting
[3] = biological target: Serine/threonine-protein kinase PLK1 (Homo sapiens, UniProt P53350); experiment: Inhibition of N-terminus FLAG-tagged PLK1 expressed in baculovirus expression system using [gamma-33P]-ATP measured after 60 mins by scintillation counting
[4] = biological target: Receptor tyrosine-protein kinase erbB-2 (Homo sapiens, UniProt P04626); experiment: Inhibition of N-terminus peptide-tagged human recombinant HER2 expressed using baculovirus infection system using [gamma-33P]-ATP preincubated with compound for 5 mins measured after 10 mins by scintillation counting
[5] = biological target: Insulin-like growth factor 1 receptor (Homo sapiens, UniProt P08069); experiment: Inhibition of IGFR1 using ATP measured after 20 mins
[6] = biological target: Aurora kinase B (Homo sapiens, UniProt Q96GD4); experiment: Inhibition of N-terminal 6xHis tagged Aurora B kinase expressed using baculovirus expression system using [gamma-33P]ATP
[7] = biological target: Mitogen-activated protein kinase kinase kinase 1 (Homo sapiens, UniProt Q13233); experiment: Inhibition of C-terminus FLAG-tagged MEKK1 expressed in baculovirus expression system using [gamma-33P]-ATP measured after 60 mins by scintillation counting
[8] = biological target: Receptor tyrosine-protein kinase erbB-4 (Homo sapiens, UniProt Q15303); experiment: Inhibition of N-terminus peptide-tagged human recombinant HER4 expressed using baculovirus infection system using [gamma-33P]-ATP preincubated with compound for 5 mins measured after 10 mins by scintillation counting
[9] = biological target: T1, Tyrosine-protein kinase Lyn (Homo sapiens, UniProt P07948); experiment: Inhibition of Lyn A using ATP preincubated with compound for 5 mins measured after 10 mins
[10] = system: CAL-27; experiment: Antitumor activity against human CAL27 cells overexpressing EGFR gene xenografted in nude mouse assessed as tumor growth regression at 100 mg/kg, po BID for 14 days relative to control; type: functional
Procedure, shortened: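 CAL27 human head and neck cancer (EGFR-overexpressing) xenografts in mice were dosed orally at 100 mg/kg. Efficacy was expressed as tumor/control ratio (T/C) against vehicle control.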

[11] = system: BT-474; experiment: Growth inhibition of human BT474 cells overexpressing HER2 gene after 5 days; type: functional; settings: BT-474, 120 h
[12] = biological target: Proto-oncogene tyrosine-protein kinase Src (Homo sapiens, UniProt P12931); experiment: Inhibition of Src using ATP preincubated with compound for 5 mins measured after 10 mins
[13] = biological target: Serine/threonine-protein kinase B-raf (Homo sapiens, UniProt P15056); experiment: Inhibition of N-terminus FLAG-tagged B-raf expressed in baculovirus expression system using [gamma-33P]-ATP measured after 60 mins by scintillation counting
[14] = biological target: Tyrosine-protein kinase Lck (Homo sapiens, UniProt P06239); experiment: Inhibition of LCK using ATP preincubated with compound for 5 mins measured after 30 mins
[15] = biological target: Mitogen-activated protein kinase 3 (Homo sapiens, UniProt P27361); experiment: Inhibition of N-terminus FLAG-tagged Erk1 expressed in baculovirus expression system using [gamma-33P]-ATP measured after 60 mins by scintillation counting
[16] = biological target: Focal adhesion kinase 1 (Homo sapiens, UniProt Q05397); experiment: Inhibition of FAK using ATP measured after 60 mins
[17] = biological target: Mitogen-activated protein kinase 14 (Homo sapiens, UniProt Q16539); experiment: Inhibition of N-terminus FLAG-tagged p38alpha expressed in baculovirus expression system using [gamma-33P]-ATP measured after 60 mins by scintillation counting
[18] = biological target: Fibroblast growth factor receptor 3 (Homo sapiens, UniProt P22607); experiment: Inhibition of FGFR3 using ATP preincubated with compound for 5 mins measured after 10 mins
[19] = biological target: Cytoplasmic tyrosine-protein kinase BMX (Homo sapiens, UniProt P51813); experiment: Inhibition of BMX using ATP measured after 10 mins
[20] = biological target: Dual specificity protein kinase TTK (Homo sapiens, UniProt P33981); experiment: Inhibition of N-terminus FLAG-tagged TTK expressed in baculovirus expression system using [gamma-33P]-ATP measured after 60 mins by scintillation counting
[21] = Metabolic stability in mouse liver microsomes at 1 umol/L after 20 mins by HPLC analysis; type: ADME, Microsome; settings: read-out: Stability
[22] = biological target: Hepatocyte growth factor receptor (Homo sapiens, UniProt P08581); experiment: Inhibition of c-Met using ATP preincubated with compound for 5 mins measured after 10 mins
[23] = biological target: Mast/stem cell growth factor receptor Kit (Homo sapiens, UniProt P10721); experiment: Inhibition of c-kit using ATP measured after 20 mins
[24] = biological target: Fibroblast growth factor receptor 1 (Homo sapiens, UniProt P11362); experiment: Inhibition of FGFR1 using ATP preincubated with compound for 5 mins measured after 10 mins
[25] = Metabolic stability in human liver microsomes at 1 umol/L after 20 mins by HPLC analysis; type: ADME, Microsome; settings: read-out: Stability
[26] = biological target: Dual specificity mitogen-activated protein kinase kinase 5 (Homo sapiens, UniProt Q13163); experiment: Inhibition of N-terminus FLAG-tagged MEK5 expressed in baculovirus expression system using [gamma-33P]-ATP measured after 30 mins by scintillation counting
[27] = biological target: Inhibitor of nuclear factor kappa-B kinase subunit beta (Homo sapiens, UniProt O14920); experiment: Inhibition of C-terminus FLAG-tagged IKKbeta expressed in baculovirus expression system using [gamma-33P]-ATP measured after 30 mins by scintillation counting
[28] = biological target: Tyrosine-protein kinase ZAP-70 (Homo sapiens, UniProt P43403); experiment: Inhibition of ZAP70 using ATP measured after 10 mins
[29] = Antitumor activity against human 4-1ST cells overexpressing HER2 gene xenografted in nude mouse assessed as tumor growth regression at 50 mg/kg, po BID for 14 days relative to control; type: functional
Procedure, shortened: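 Oral dosing at 50 mg/kg in mice bearing 4-1ST (HER2-overexpressing) tumor xenografts. Efficacy was expressed as tumor/control ratio (T/C). Significance versus control at day 14 was tested by one-tailed Shirley–Williams test.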

[30] = biological target: Glycogen synthase kinase-3 beta (Homo sapiens, UniProt P49841); experiment: Inhibition of N-terminus FLAG-tagged GSK3beta expressed in baculovirus expression system using [gamma-33P]-ATP measured after 30 mins by scintillation counting
[31] = biological target: Vascular endothelial growth factor receptor 1 (Homo sapiens, UniProt P17948); experiment: Inhibition of VEGFR1 using ATP preincubated with compound for 5 mins measured after 5 mins
[32] = biological target: T1, Tyrosine-protein kinase Lyn; experiment: Inhibition of Lyn B using ATP preincubated with compound for 5 mins measured after 10 mins
[33] = biological target: Protein kinase C theta type (Homo sapiens, UniProt Q04759); experiment: Inhibition of N-terminus FLAG-tagged PKCtheta expressed in baculovirus expression system using [gamma-33P]-ATP measured after 60 mins by scintillation counting
[34] = biological target: CYP3A4 (Homo sapiens, UniProt P08684); experiment: Inhibition of CYP3A4 at 10 uM after 15 mins; type: ADME
[35] = biological target: Platelet-derived growth factor receptor beta (Homo sapiens, UniProt P09619); experiment: Inhibition of PDGFRbeta using ATP measured after 60 mins
[36] = biological target: Vascular endothelial growth factor receptor 2 (Homo sapiens, UniProt P35968); experiment: Inhibition of N-terminus FLAG-tagged VEGFR2 expressed using baculovirus infection system after 10 mins
[37] = biological target: Tyrosine-protein kinase CSK (Homo sapiens, UniProt P41240); experiment: Inhibition of CSK using ATP preincubated with compound for 5 mins measured after 10 mins
[38] = biological target: Platelet-derived growth factor receptor alpha (Homo sapiens, UniProt P16234); experiment: Inhibition of PDGFRalpha using ATP measured after 30 mins
[39] = biological target: Mitogen-activated protein kinase 8 (Homo sapiens, UniProt P45983); experiment: Inhibition of N-terminus FLAG-tagged JNK1 expressed in baculovirus expression system using [gamma-33P]-ATP measured after 60 mins by scintillation counting
[40] = biological target: Angiopoietin-1 receptor (Homo sapiens, UniProt Q02763); experiment: Inhibition of TIE2 using ATP preincubated with compound for 5 mins measured after 10 mins

T1 sequence (P07948 whole entry): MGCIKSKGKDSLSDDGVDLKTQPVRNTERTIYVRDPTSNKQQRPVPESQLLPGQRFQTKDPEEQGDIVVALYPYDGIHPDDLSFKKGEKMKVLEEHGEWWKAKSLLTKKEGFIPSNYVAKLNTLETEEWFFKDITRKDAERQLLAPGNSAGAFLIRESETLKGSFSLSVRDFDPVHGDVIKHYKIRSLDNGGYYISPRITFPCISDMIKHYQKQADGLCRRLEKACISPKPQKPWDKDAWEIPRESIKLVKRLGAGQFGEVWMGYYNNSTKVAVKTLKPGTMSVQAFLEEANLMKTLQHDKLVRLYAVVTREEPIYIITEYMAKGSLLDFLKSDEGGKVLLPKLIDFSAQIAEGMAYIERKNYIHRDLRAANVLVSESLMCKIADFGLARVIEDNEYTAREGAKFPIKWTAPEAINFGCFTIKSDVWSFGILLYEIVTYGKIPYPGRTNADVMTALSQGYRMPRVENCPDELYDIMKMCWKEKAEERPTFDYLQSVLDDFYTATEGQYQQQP
Sequence of Platelet-derived growth factor receptor alpha (P16234 whole entry): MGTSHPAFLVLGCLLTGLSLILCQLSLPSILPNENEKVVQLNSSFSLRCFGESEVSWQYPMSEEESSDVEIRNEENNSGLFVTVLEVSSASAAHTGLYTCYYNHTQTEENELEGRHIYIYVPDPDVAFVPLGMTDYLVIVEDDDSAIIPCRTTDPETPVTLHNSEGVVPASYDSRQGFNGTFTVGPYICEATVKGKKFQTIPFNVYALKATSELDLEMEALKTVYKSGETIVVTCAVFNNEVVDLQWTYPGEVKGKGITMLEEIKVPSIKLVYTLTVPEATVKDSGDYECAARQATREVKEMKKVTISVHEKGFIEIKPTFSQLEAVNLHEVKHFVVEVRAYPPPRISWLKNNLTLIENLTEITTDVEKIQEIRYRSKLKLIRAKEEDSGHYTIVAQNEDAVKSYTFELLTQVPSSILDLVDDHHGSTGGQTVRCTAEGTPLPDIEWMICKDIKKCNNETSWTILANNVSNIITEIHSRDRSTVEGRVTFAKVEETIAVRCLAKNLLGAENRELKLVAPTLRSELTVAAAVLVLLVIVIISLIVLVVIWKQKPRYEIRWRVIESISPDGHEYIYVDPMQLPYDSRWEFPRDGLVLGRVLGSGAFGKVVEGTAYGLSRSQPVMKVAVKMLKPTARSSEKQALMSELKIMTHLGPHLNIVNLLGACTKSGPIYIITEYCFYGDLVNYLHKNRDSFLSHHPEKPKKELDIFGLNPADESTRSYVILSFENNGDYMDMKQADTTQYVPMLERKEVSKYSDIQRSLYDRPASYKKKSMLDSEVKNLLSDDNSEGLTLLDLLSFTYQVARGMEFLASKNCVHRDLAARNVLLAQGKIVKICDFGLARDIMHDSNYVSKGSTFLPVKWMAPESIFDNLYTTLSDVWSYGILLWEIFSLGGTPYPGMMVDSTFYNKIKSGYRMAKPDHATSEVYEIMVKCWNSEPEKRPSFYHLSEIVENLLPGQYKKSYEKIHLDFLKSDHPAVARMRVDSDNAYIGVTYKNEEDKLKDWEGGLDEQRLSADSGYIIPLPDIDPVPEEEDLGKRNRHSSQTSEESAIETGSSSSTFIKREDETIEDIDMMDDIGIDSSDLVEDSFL
Sequence of Protein kinase C theta type (Q04759 whole entry): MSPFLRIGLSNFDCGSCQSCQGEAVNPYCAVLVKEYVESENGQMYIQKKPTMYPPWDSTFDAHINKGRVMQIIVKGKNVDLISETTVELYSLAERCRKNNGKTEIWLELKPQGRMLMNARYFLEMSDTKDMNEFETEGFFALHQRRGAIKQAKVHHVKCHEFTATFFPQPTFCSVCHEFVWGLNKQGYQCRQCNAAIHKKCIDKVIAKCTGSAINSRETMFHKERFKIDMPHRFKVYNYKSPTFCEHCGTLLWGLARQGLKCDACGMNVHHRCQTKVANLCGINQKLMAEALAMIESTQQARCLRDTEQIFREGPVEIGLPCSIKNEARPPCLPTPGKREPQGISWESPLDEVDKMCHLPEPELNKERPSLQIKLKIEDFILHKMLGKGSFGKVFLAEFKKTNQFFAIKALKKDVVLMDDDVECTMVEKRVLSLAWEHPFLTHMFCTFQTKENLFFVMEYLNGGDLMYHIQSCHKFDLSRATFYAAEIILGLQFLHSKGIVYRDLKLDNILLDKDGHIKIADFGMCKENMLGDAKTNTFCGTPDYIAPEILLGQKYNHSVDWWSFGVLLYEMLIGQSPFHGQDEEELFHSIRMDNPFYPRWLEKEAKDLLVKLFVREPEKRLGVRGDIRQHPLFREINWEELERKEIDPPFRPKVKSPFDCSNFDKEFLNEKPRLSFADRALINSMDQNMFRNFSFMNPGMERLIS
Sequence of Platelet-derived growth factor receptor beta (P09619 whole entry): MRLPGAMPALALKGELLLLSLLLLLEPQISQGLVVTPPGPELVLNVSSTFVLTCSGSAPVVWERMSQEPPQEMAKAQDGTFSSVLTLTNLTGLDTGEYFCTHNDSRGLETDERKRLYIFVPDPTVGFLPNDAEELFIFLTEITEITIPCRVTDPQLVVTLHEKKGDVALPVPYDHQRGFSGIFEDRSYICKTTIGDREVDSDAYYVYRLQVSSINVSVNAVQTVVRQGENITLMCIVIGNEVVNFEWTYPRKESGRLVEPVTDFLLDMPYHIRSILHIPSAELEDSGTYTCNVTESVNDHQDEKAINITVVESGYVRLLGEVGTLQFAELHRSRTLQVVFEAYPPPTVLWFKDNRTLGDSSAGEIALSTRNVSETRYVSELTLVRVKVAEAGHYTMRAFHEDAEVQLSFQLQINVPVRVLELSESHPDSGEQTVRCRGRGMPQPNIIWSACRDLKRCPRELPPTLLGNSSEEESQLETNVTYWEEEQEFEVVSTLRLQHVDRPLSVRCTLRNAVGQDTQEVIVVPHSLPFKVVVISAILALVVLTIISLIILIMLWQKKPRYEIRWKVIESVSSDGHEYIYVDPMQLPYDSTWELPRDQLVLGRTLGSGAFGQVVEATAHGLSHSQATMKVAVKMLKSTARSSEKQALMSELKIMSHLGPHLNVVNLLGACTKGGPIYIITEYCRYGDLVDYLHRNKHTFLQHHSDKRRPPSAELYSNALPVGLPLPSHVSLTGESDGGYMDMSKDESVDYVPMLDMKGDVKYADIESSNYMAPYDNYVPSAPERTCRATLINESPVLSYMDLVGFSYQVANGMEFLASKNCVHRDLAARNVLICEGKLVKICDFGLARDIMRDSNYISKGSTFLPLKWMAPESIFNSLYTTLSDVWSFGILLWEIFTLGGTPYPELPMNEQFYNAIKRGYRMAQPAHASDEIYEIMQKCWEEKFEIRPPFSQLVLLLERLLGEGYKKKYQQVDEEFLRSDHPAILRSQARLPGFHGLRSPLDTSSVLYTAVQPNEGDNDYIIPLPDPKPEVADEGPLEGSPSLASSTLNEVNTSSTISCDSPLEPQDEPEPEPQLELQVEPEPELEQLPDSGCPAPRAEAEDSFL
Sequence of Cytoplasmic tyrosine-protein kinase BMX (P51813 whole entry): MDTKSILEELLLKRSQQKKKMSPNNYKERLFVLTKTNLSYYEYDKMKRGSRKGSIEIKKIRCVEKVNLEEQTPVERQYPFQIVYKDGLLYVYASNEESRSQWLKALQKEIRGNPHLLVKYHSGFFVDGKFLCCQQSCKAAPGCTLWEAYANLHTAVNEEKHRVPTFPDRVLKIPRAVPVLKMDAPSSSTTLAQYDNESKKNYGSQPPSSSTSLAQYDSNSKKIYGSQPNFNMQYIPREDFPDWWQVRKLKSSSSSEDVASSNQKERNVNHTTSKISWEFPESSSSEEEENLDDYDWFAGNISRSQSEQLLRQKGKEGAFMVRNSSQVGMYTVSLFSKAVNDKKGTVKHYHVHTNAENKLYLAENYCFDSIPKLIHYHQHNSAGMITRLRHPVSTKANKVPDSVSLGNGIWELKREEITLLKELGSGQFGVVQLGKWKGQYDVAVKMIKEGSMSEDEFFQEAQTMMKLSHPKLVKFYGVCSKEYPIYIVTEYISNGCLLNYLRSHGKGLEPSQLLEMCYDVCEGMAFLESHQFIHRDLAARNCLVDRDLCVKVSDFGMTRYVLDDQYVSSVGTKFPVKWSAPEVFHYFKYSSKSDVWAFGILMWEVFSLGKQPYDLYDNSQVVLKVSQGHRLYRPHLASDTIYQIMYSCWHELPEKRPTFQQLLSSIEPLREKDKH
Sequence of Aurora kinase B (Q96GD4 whole entry): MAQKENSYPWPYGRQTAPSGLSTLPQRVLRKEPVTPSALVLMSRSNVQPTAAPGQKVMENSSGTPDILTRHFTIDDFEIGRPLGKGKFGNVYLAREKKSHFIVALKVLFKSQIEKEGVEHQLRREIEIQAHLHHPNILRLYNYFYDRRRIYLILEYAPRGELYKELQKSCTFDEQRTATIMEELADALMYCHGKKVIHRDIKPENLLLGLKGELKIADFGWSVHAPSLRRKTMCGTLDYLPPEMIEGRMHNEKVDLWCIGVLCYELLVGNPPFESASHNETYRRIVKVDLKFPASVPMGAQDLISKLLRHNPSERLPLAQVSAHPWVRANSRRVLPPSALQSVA
Sequence of Dual specificity mitogen-activated protein kinase kinase 5 (Q13163 whole entry): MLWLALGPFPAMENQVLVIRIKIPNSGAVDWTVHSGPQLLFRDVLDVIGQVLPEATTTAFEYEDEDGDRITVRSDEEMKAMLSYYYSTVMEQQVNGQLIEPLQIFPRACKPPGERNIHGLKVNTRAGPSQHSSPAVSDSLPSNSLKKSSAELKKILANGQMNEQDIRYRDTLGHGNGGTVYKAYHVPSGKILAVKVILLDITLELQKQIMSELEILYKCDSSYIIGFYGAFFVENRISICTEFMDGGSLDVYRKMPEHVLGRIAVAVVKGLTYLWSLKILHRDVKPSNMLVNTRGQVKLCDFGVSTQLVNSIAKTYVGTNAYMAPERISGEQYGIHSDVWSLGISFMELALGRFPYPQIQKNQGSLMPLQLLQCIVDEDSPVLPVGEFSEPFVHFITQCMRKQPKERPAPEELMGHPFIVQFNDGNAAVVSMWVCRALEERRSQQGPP

SMILES: CC(C)(N)C(=O)NCCn1ccc2ncnc(Nc3ccc(Oc4cccc5sncc45)c(Cl)c3)c21
- IC50 [1]: > 10 µM
- IC50 [2]: 2.1 µM
- IC50 [3]: > 10 µM
- IC50 [4]: 0.00098 µM
- IC50 [5]: > 10 µM
- IC50 [6]: > 10 µM
- IC50 [7]: > 10 µM
- IC50 [8]: 0.079 µM
- IC50 [9]: 7.1 µM
- T/C [10]: -30%
- GI50 [11]: 0.002 µM
- IC50 [12]: 8.4 µM
- IC50 [13]: > 10 µM
- IC50 [14]: 1.7 µM
- IC50 [15]: > 10 µM
- IC50 [16]: > 10 µM
- IC50 [17]: > 10 µM
- IC50 [18]: > 10 µM
- IC50 [19]: > 10 µM
- IC50 [20]: > 10 µM
- microsomal CLint at 1 µM [21]: 77 µL/min/mg
- IC50 [22]: 1.8 µM
- IC50 [23]: > 10 µM
- IC50 [24]: > 10 µM
- microsomal CLint at 1 µM [25]: 88 µL/min/mg
- IC50 [26]: > 10 µM
- IC50 [27]: > 10 µM
- IC50 [28]: > 10 µM
- T/C [29]: -23%
- IC50 [30]: > 10 µM
- IC50 [31]: > 10 µM
- IC50 [32]: 3 µM
- IC50 [33]: > 10 µM
- inhibition at 0.25 h, 10 µM [34]: 21.2%
- IC50 [35]: > 10 µM
- IC50 [36]: > 10 µM
- IC50 [37]: 3.9 µM
- IC50 [38]: > 10 µM
- IC50 [39]: > 10 µM
- IC50 [40]: 3.2 µM
